Experimental data reported in ChEMBL document CHEMBL1125333, “Predictive binding of beta-carboline inverse agonists and antagonists via the CoMFA/GOLPE approach” (J Med Chem, 1992).

These molecules were tested against GABA-A receptor; anion channel (assay: In vitro binding affinity at benzodiazepine receptor of rat cerebral cortical membranes by [3H]diazepam displacement.).
In short: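 Rat cerebral cortex homogenised in 50 mM Tris-HCl pH 7.4, centrifuged at 20000g at 4 °C and washed three times. Membranes incubated with drug and 2 nM [3H]diazepam (final) for 120 min at 4 °C, then filtered and washed with ice-cold buffer. Nonspecific binding measured with 10 μM flunitrazepam (final). IC50 estimated from Hill plots.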

Question: How did the IC50 turn out when `CC(C)COc1cc2c(cn1)[nH]c1ccccc12` was run?
Answer: Its IC50 is 0.093 µM.

Question: With `CC(C)(C)COc1cc2c3ccccc3nc-2c[nH]1` as the molecule, how does the IC50 read?
Answer: The IC50 was 0.104 µM.

Question: Which IC50 does the source give for `CC(C)(C)C(=O)c1cc2c3ccccc3nc-2c[nH]1` here?
Answer: The IC50 was 0.358 µM.

Question: `c1ccc(CNc2cc3c(cn2)[nH]c2ccccc23)cc1` was tested. Which IC50 did it give?
Answer: Its IC50 is greater than 1.28 µM.

Question: Which IC50 does the source give for `Nc1cc2c(cn1)[nH]c1ccccc12` here?
Answer: The IC50 was greater than 25 µM.

Question: `CCC(C)Oc1cc2c3ccccc3nc-2c[nH]1` (configuration not stated) was tested. Which IC50 did it give?
Answer: Its IC50 is 0.471 µM.

Question: With `c1ccc(COc2cc3c4ccccc4nc-3c[nH]2)cc1` as the molecule, how does the IC50 read?
Answer: The IC50 was greater than 1 µM.

Question: Which IC50 does the source give for `CC(C)CCOc1cc2c3ccccc3nc-2c[nH]1` here?
Answer: Its IC50 is 0.535 µM.

Species on record: Mus musculus
Test: Tested for convulsive activity in pentylenetetrazole injected mice
Assay type: functional

Question: For `CCOC(=O)c1cc2c(cn1)[nH]c1ccccc12`, which ED50 is on record?
Answer: Its ED50 is 3.2 mg/kg.

Question: With `COc1cc2c(cn1)[nH]c1ccccc12` as the molecule, how does the ED50 read?
Answer: The ED50 was 6 mg/kg.

Question: For `CCOc1cc2c(cn1)[nH]c1ccccc12`, which ED50 is on record?
Answer: Its ED50 is 7 mg/kg.

Question: How did the ED50 turn out when `COC(=O)c1cc2c(cn1)[nH]c1ccccc12` [BETA-CCM] was run?
Answer: Its ED50 is 10 mg/kg.
